ChEMBL document CHEMBL4138212, “Novel triazine dimers with potent antitrypanosomal activity” (Eur J Med Chem, 2018)
Activity calls are given as the source filed them. The rule behind the calls is not given here.

How the values were obtained:
Trypanosoma cruzi = experiment: Antitrypanosomal activity against beta-galactosidase expressing nifurtimox-sensitive Trypanosoma cruzi Tulahuen CL2 infected in human MRC5 SV2 cells assessed as decrease in parasite burden after 168 hrs by spectrophotometric method; type: functional, organism-based; conditions: Tulahuen CL2, MRC-5 SV2, 168 h
Leishmania infantum = experiment: Antileishmanial activity against amastigote stage of Leishmania infantum MHOM/MA(BE)/67 infected in mouse primary peritoneal macrophages assessed as decrease in parasite burden after 120 hrs by Giemsa staining-based microscopic method; type: functional, organism-based; conditions: MHOM/MA(BE)/67, 120 h
Plasmodium falciparum = experiment: Antiplasmodial activity against chloroquine-resistant Plasmodium falciparum K1 infected in human O-positive erythrocytes assessed as decrease in parasitaemia after 72 hrs by NBT dye-based spectrophotometric method; type: functional, organism-based; conditions: K1, 72 h
[1] = system: Trypanosoma brucei brucei; experiment: Antitrypanosomal activity against suramin-sensitive Trypanosoma brucei brucei Squib 427 after 72 hrs by resazurin dye-based fluorometric method; type: functional, organism-based; conditions: Squib 427, 72 h
In short: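 Bloodstream parasites in HMI-9 with 10% heat-inactivated FBS at 7×10⁴/mL were exposed to five 4-fold dilutions from 64 µg/mL for 72 h at 37 °C in 5% CO₂. IC₅₀ comes from % growth reduction versus controls, as the mean of at least two independent determinations.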

[2] = Cytotoxicity against human MRC5 SV2 cells assessed as decrease in cell viability after 72 hrs by resazurin dye-based fluorometric method; conditions: MRC-5 SV2, 72 h
[3] = system: Trypanosoma brucei rhodesiense; experiment: Antitrypanosomal activity against Trypanosoma brucei rhodesiense STIB-900 after 72 hrs by resazurin dye-based fluorometric method; type: functional, organism-based; conditions: STIB-900, 72 h
In short: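 Parasites in HMI-9 with 10% heat-inactivated FBS at 2×10⁴/mL were exposed to five 4-fold dilutions from 64 µg/mL for 72 h at 37 °C in 5% CO₂. IC₅₀ comes from % growth reduction versus controls, as the mean of at least two independent determinations.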

[4] = system: Trypanosoma brucei brucei; experiment: (§1) Antitrypanosomal activity against suramin-sensitive Trypanosoma brucei brucei Squib 427 infected in Swiss mouse assessed as increase in mouse survival at 10 mg/kg administered first dose orally 1/2 hrs prior to infection followed by dosed intraperitoneally as qd for 5 days measured on day 14 post infection; type: functional, organism-based
In short: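 Female Swiss mice, 6 per group, were infected IP with about 1×10⁴ trypanosomes in 0.25 ml PBS-diluted donor blood on day 0. The first dose was given orally ½ h before infection, then IP for 5 days. Vehicles were 100% DMSO or DMSO/PEG200 (1/50); suramin was formulated in PBS. Mortality was monitored daily, ill animals were euthanized, and survivors were counted on day 14 post-infection.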

[5] = system: Trypanosoma brucei brucei; experiment: as §1, with “reduction” for “increase”, “parasitemia” for “mouse survival”, “4 of compound dosing by Giemsa staining-based microscopic method relative to control” for “14 post infection”; type: functional; design: scale not given: the % may be the effect or the level left
In short: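 Female Swiss mice, 6 per group, were infected IP with about 1×10⁴ trypanosomes on day 0. The first dose was given orally ½ h before infection, then IP for 5 days, in DMSO, DMSO/PEG200 (1/50) or PBS for suramin. On day 4, tail-vein blood smears were Giemsa-stained and counted microscopically. Activity = 100 − (mean parasitemia treated/mean vehicle-infected control)×100.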

| Structure (SMILES) | IC50 (Trypanosoma cruzi) [µM] | IC50 [2] [µM] | further results |
| --- | --- | --- | --- |
| Cc1cc(C)c(Nc2nc(Nc3ccc(C#N)cc3)nc(Nc3ccc(Nc4nc(Nc5ccc(C#N)cc5)nc(Nc5c(C)cc(C)cc5C)n4)cc3)n2)c(C)c1 | > 64 | > 64 | IC50 (Leishmania infantum): > 64 µM; IC50 (Plasmodium falciparum): > 64 µM; IC50 [1]: 0.53 µM; IC50 [3]: 0.02 µM |
| CO[C@H]1O[C@@H]2O[C@@]3(C)CC[C@H]4[C@H](C)CC[C@@H]([C@H]1C)[C@@]24OO3 |  | > 64 | IC50 (Plasmodium falciparum): 0.02 µM |
| O=C(Cn1ccnc1[N+](=O)[O-])NCc1ccccc1 [BENZNIDAZOLE] | 2.56 | > 64 |  |
| CCN(CC)CCCC(C)Nc1ccnc2cc(Cl)ccc12 (stereo not drawn) [CHLOROQUINE] |  | > 64 |  |
| Nc1nc(N)nc(Nc2ccc([As]3SCC(CO)S3)cc2)n1 (stereo not drawn) [MELARSOPROL] |  | 7.4 |  |
| CCCCCCCCCCCCCCCCOP(=O)([O-])OCC[N+](C)(C)C [MILTEFOSINE] |  | > 64 |  |
| CC1CS(=O)(=O)CCN1/N=C/c1ccc([N+](=O)[O-])o1 (stereo not drawn) [NIFURTIMOX] | 0.7 | > 64 |  |
| Cc1ccc(C(=O)Nc2ccc(S(=O)(=O)O)c3cc(S(=O)(=O)O)cc(S(=O)(=O)O)c23)cc1NC(=O)c1cccc(NC(=O)Nc2cccc(C(=O)Nc3cc(C(=O)Nc4ccc(S(=O)(=O)O)c5cc(S(=O)(=O)O)cc(S(=O)(=O)O)c45)ccc3C)c2)c1 [SURAMIN] |  | > 64 | Activity [4]: Active; Activity [5]: 100% |
